From article PMC6301001 (Cancer chemotherapy and pharmacology, 2015)
Values joined by “and” are separate entries in the source; they are usually repeats but may differ in a detail not shown here. Equal entries are not always repeated. “Also recorded” adds a separate entry of the source. Where two headings read alike, the source gives them in different places.

How the values were obtained:
[1] = assay type: in vivo, rhesus monkeys (Macaca mulatta); details: single oral dose 7 mg/kg; for Cl: plasma clearance
Method in brief: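 Single 7 mg/kg oral dose by nasogastric tube under ketamine sedation to three adult male rhesus monkeys (10.5–14.7 kg) fitted with central venous ports. Blood sampled at 0–10, 24 and 48 h, then on days 0–64; plasma held at –80 °C. Total drug by HPLC/MS/MS after acetonitrile precipitation with miltefosine internal standard; standards 0.001–10 µg/ml; LLOQ 1 ng/ml. Non-compartmental: observed Cmax/Tmax, trapezoidal AUC0–inf, t1/2 = 0.693/k, Cl = dose/AUC0–inf.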

[2] = assay type: in vivo, rhesus monkeys (Macaca mulatta)
Method in brief: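 Three adult male rhesus monkeys with an implanted fourth-ventricular CSF catheter/reservoir, sedated with ketamine (10 mg/kg IM), then given a single 7 mg/kg oral dose by nasogastric tube. CSF (0.3 ml) sampled at 0–10, 24 and 48 h, then in a repeat study on days 0–64. Total drug by HPLC/MS/MS (LLOQ 0.1 ng/ml). Non-compartmental analysis: observed Cmax; trapezoidal AUC0–inf; t1/2 = 0.693/terminal rate constant; penetration = CSF/plasma AUC0–inf.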

human tumor cell lines = details: wide variety of human tumor cell lines; reported range; cited from earlier work
[3] = adult patients with solid tumors, cited from earlier work
[4] = test system: mouse model of DIPG in which the PI3Kinase/Akt pathway is activated; details: genetically engineered mouse model of DIPG; cited from earlier work
glioma cell lines = details: cited from earlier work
[5] = test system: U251 xenografts injected into the hind limb; details: cited from earlier work
[6] = cited from earlier work
[7] = CSF, individual NHP, single oral dose 7 mg/kg, 7 mg/kg

CCCCCCCCCCCCCCCCCCOP(=O)([O-])OC1CC[N+](C)(C)CC1 [Perifosine]
Cl ([1]; individual NHP, 7 mg/kg): 77.6 mL/h and 36.5 mL/h and 63.3 mL/h
Cl ([1]; mean (range) of 3 NHP): 59.1 mL/h
T 1/2 ([1]; plasma terminal half-life, individual NHP, 7 mg/kg): 193 h and 170 h
AUC ([1]; plasma, individual NHP, T = 0 to infinity, 7 mg/kg): 2139 µg·h/mL and 1137 µg·h/mL
Cmax ([1]; plasma, individual NHP, sampling to 64 days, 7 mg/kg): 8.8 µg/mL and 5.3 µg/mL
time plasma concentrations remained >1 µM ([1]; plasma): > 28 days
t 1/2 ([2]; CSF terminal half-life, individual NHP, single oral dose 7 mg/kg, 7 mg/kg): 6.08 days and 11.5 days and 14.6 days
Cmax [2, 7]: 1.85 ng/mL and 4.39 ng/mL and 4.57 ng/mL
Tmax [2, 7]: 63.6 h and 235.3 h and 235.4 h
AUC ([2]; CSF, individual NHP, single oral dose 7 mg/kg, T = 0 to infinity, 7 mg/kg): 1031 ng·h/mL and 3440 ng·h/mL and 2890 ng·h/mL
maximum measured CSF concentration ([2]; CSF, mean of 3 NHP, single oral dose 7 mg/kg, molar equivalent): 7.8 nM
CSF AUC ([2]; CSF, median (range) of 3 NHP, single oral dose 7 mg/kg): 6358 (2266–7568) nM/h
Cmax in the CSF in initial experiments ([2]; CSF, oral 7.0 mg/kg, collection up to 48 h, 7 mg/kg): had not been reached by 48 h; also recorded: has not been reached by 48 h
time to maximum CSF concentration ([2]; CSF, single oral dose 7 mg/kg, 7 mg/kg): > 7 days and 7 days
Kp ([2]; male, rhesus monkey, CSF, po, 7 mg/kg): 0.0016
AUCCSF:AUCPl (ratio of CSF to plasma exposure) ([2]; mean of 3 NHP, single oral dose 7 mg/kg): .0016
time levels were measurable in both plasma and CSF ([2]; plasma and CSF, after a single oral dose): > 2 months
CSF concentrations relative to plasma concentrations (fold less) ([2]; single oral dose 7 mg/kg): 1000 fold
IC.50 (human tumor cell lines): .09 to 9.2 µg/mL
terminal half-life in humans ([3]; 50–350 mg/day orally for 3 weeks): 105 h
plasma half-lives ([3]; oral dose): 80 to 116 h
time of peak plasma concentrations ([3]; oral dose): 8 to 24 h
activity in mouse model of pontine glioma [4]: absent activity; also recorded: lacked activity; also recorded: no activity was observed
activity in vitro against glioma cell lines (glioma cell lines): demonstrated activity
activity in vivo in mice bearing U251 xenografts [5]: demonstrated activity
tolerability in early phase clinical trials [6]: relatively well tolerated
single-agent responses in patients ([6]; renal cell carcinoma, sarcoma and Waldenstroms macroglobulinemia, Phase I and Phase II): single-agent objective responses have been reported
